ChEMBL document CHEMBL1137655, “Isoxyl activation is required for bacteriostatic activity against Mycobacterium tuberculosis” (2007)
Values after ≈ are worked out from the molar mass of the structure shown.

Legend:
[1] = tested on: Mycobacterium tuberculosis; assay: microbe, parasite or virus in culture; details: H37Rv
[2] = tested on: Mycobacterium tuberculosis; assay: microbe, parasite or virus in culture; details: Mt103
[3] = tested on: Mycobacterium tuberculosis H37Rv; assay: Inhibition of Mycobacterium tuberculosis H37Rv recombinant DesA3-mediated unsaturated fatty acid synthesis using Mycobacterium smegmatis MC2155 membrane as cofactor assessed as stearic acid levels relative to control; parameters: scale not given: the % may be the effect or the level left
How it was run: (§1)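 Cell-free desaturation: 0.5 mg M. smegmatis membrane protein, 3 μg His-tagged DesA3 purified from M. smegmatis, 500 μM palmitoyl-CoA, 1 mM NADPH, ±6 μg purified EthA, ISO 0 or 10 μg/ml final, 25 mM Tris-HCl pH 7.5; 75 min at 30°C; chloroform:methanol extraction, methyl esters, GC relative percentages.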

[4] = tested on: Mycobacterium tuberculosis; assay: Antimycobacterial activity against Mycobacterium tuberculosis isolate Mt103 expressing VV16 plasmid by colorimetric resazurin microtiter assay; type: functional
How it was run: (§2)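 Resazurin colorimetric microtiter MIC in 7H9-ADC broth with 2% DMSO at 37°C; strains carry empty pVV16 or pVVethA complementation vector; ISO tested up to 40 μg/ml, highest soluble level.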

[5] = tested on: Mycobacterium tuberculosis H37Rv; assay: Inhibition of Mycobacterium tuberculosis H37Rv recombinant DesA3-mediated unsaturated fatty acid synthesis using Mycobacterium smegmatis MC2155 membrane as cofactor assessed as palmitic acid levels relative to control; parameters: scale not given: the % may be the effect or the level left
How it was run: as §1

[6] = tested on: Mycobacterium tuberculosis H37Rv; assay: Inhibition of Mycobacterium tuberculosis H37Rv recombinant DesA3-mediated unsaturated fatty acid synthesis using Mycobacterium smegmatis MC2155 membrane as cofactor assessed as oleic acid levels relative to control; parameters: scale not given: the % may be the effect or the level left
How it was run: as §1

[7] = tested on: Mycobacterium tuberculosis H37Rv; assay: Inhibition of Mycobacterium tuberculosis H37Rv recombinant DesA3-mediated unsaturated fatty acid synthesis using Mycobacterium smegmatis MC2155 membrane and partially purified EthA as cofactors assessed as palmitic acid levels relative to control; parameters: scale not given: the % may be the effect or the level left
How it was run: as §1

[8] = tested on: Mycobacterium tuberculosis H37Rv; assay: Inhibition of Mycobacterium tuberculosis H37Rv recombinant DesA3-mediated unsaturated fatty acid synthesis using Mycobacterium smegmatis MC2155 membrane and partially purified EthA as cofactors assessed as stearic acid levels relative to control; parameters: scale not given: the % may be the effect or the level left
How it was run: as §1

[9] = tested on: Mycobacterium tuberculosis H37Rv; assay: Inhibition of Mycobacterium tuberculosis H37Rv recombinant DesA3-mediated unsaturated fatty acid synthesis using Mycobacterium smegmatis MC2155 membrane and partially purified EthA as cofactors assessed as tuberculostearic acid levels relative control; parameters: scale not given: the % may be the effect or the level left
How it was run: as §1

[10] = tested on: Mycobacterium tuberculosis H37Rv; assay: Inhibition of Mycobacterium tuberculosis H37Rv recombinant DesA3-mediated unsaturated fatty acid synthesis using Mycobacterium smegmatis MC2155 membrane as cofactor assessed as tuberculostearic acid levels relative to control; parameters: scale not given: the % may be the effect or the level left
How it was run: as §1

[11] = tested on: Mycobacterium tuberculosis; assay: Antimycobacterial activity against wild-type Mycobacterium tuberculosis H37Rv ATCC 25618 expressing VV16 plasmid by colorimetric resazurin microtiter assay; type: functional
How it was run: as §2

[12] = tested on: Mycobacterium tuberculosis H37Rv; assay: Inhibition of Mycobacterium tuberculosis H37Rv recombinant DesA3-mediated unsaturated fatty acid synthesis using Mycobacterium smegmatis MC2155 membrane and partially purified EthA as cofactors assessed as palmitoleic acid levels relative to control; parameters: scale not given: the % may be the effect or the level left
How it was run: as §1

[13] = tested on: Mycobacterium tuberculosis H37Rv; assay: Inhibition of Mycobacterium tuberculosis H37Rv recombinant DesA3-mediated unsaturated fatty acid synthesis using Mycobacterium smegmatis MC2155 membrane and partially purified EthA as cofactors assessed as oleic acid levels relative to control; parameters: scale not given: the % may be the effect or the level left
How it was run: as §1

[14] = tested on: Mycobacterium tuberculosis H37Rv; assay: Inhibition of Mycobacterium tuberculosis H37Rv recombinant DesA3-mediated unsaturated fatty acid synthesis using Mycobacterium smegmatis MC2155 membrane as cofactor assessed as palmitoleic acid levels relative to control; parameters: scale not given: the % may be the effect or the level left
How it was run: as §1

Structure (SMILES) | MIC [1] [µg/mL] | MIC [2] [µg/mL] | Activity [3] [%] | MIC [4] [µg/mL] | Activity [5] [%] | Activity [6] [%] | Activity [7] [%] | Activity [8] [%] | Activity [9] [%] | Activity [10] [%] | MIC [11] [µg/mL] | Activity [12] [%] | Activity [13] [%] | Activity [14] [%]
CCc1cc(C(N)=S)ccn1 [ETHIONAMIDE] | 5 (≈ 30.1 µM) | 5 (≈ 30.1 µM) |  |  |  |  |  |  |  |  |  |  |  | 
CC(C)CCOc1ccc(NC(=S)Nc2ccc(OCCC(C)C)cc2)cc1 [TIOCARLIDE] |  |  | 1 | 5 (≈ 12.5 µM) | 54.1 | 0.1 | 49.8 | 1.1 | 42.8 | 44.7 | 5 (≈ 12.5 µM) | 1.9 | 4.4 | 0.1
